According to ChEMBL document CHEMBL1140308, “A new synthetic agent with potent but selective cytotoxic activity against cancer” (2005):

test system: HCT-116; experiment: Concentration required to inhibit the growth of human colon cancer HCT116 cell line by 50% to initial after 120 hours; determined using MTT assay; type: functional; conditions: HCT-116, 120 h

Row | Structure (SMILES) | GI50 [nM]
1 | Nc1cc2c3c(cccc3c1)C(=O)N(CCCN1CCN(CCCNc3ccc4ncn5c6ccccc6c(=O)c3c45)CC1)C2=O | 2.2
2 | O=C1c2cccc3cc([N+](=O)[O-])cc(c23)C(=O)N1CCCN1CCN(CCCNc2ccc3ncn4c5ccccc5c(=O)c2c34)CC1 | 0.5
3 | CN(CCCNc1ccc2ncn3c4ccccc4c(=O)c1c23)CCCN1C(=O)c2cccc3cc([N+](=O)[O-])cc(c23)C1=O | 8
4 | COc1ccc2nc3cc(Cl)ccc3c(NCCCN3CCN(CCCNc4ccc5ncn6c7ccccc7c(=O)c4c56)CC3)c2c1 | 3.8
5 | CN(C)CCN1C(=O)c2cccc3cc([N+](=O)[O-])cc(c23)C1=O [MITONAFIDE] | 250

test system: A549; experiment: Concentration required to cause lethality in human […] lung cancer A549 cell line by 50% after 120 hours; determined by MTT assay; type: functional; conditions: A549, 120 h
How it was run: (§1)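 Cells (DMEM for HCT-116, SK-MEL-2, A549; RPMI 1640 for HL-60, MCF-7; 10% FBS) were seeded at 1000-1500 per well and precultured 1 day. Methanesulfonate-salt drug was added as 10-fold serial dilutions from a 2 μM working solution, six wells per concentration. MTT absorbance was read at 544 nm after 120 h at 37 °C against T0 plates. LC50 is 50% reduction of initial cell number; values are the mean of ≥3 independent determinations.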

Row | Structure (SMILES) | LC50 [nM]
6 | Nc1cc2c3c(cccc3c1)C(=O)N(CCCN1CCN(CCCNc3ccc4ncn5c6ccccc6c(=O)c3c45)CC1)C2=O | 100
7 | O=C1c2cccc3cc([N+](=O)[O-])cc(c23)C(=O)N1CCCN1CCN(CCCNc2ccc3ncn4c5ccccc5c(=O)c2c34)CC1 | 35
8 | CN(CCCNc1ccc2ncn3c4ccccc4c(=O)c1c23)CCCN1C(=O)c2cccc3cc([N+](=O)[O-])cc(c23)C1=O | 500
9 | COc1ccc2nc3cc(Cl)ccc3c(NCCCN3CCN(CCCNc4ccc5ncn6c7ccccc7c(=O)c4c56)CC3)c2c1 | > 1000

test system: A549; experiment: Concentration required to inhibit human […] lung cancer A549 cell growth by 50% after 120 hours; determined by MTT assay; type: functional; conditions: A549, 120 h
How it was run: (§2)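 Cells (A549, HCT-116, SK-MEL-2 in DMEM; HL-60, MCF-7 in RPMI 1640; 10% FBS) seeded at 1000-1500/well, six wells per concentration, and precultured 1 day. Added 2 µM working solution and 10-fold serial dilutions, or vehicle. MTT read at 544 nm after 120 h at 37 °C, with T0 reference plates. GI50 is 50% of control growth; ≥3 independent runs.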

Row | Structure (SMILES) | GI50 [nM]
10 | O=C1c2cccc3cc([N+](=O)[O-])cc(c23)C(=O)N1CCCN1CCN(CCCNc2ccc3ncn4c5ccccc5c(=O)c2c34)CC1 | 0.6
11 | CN(CCCNc1ccc2ncn3c4ccccc4c(=O)c1c23)CCCN1C(=O)c2cccc3cc([N+](=O)[O-])cc(c23)C1=O | 25
12 | COc1ccc2nc3cc(Cl)ccc3c(NCCCN3CCN(CCCNc4ccc5ncn6c7ccccc7c(=O)c4c56)CC3)c2c1 | 8
13 | CN(C)CCN1C(=O)c2cccc3cc([N+](=O)[O-])cc(c23)C1=O [MITONAFIDE] | 65

test system: HL-60; experiment: Concentration required to inhibit the growth of human leukemia cancer HL-60 cell line by 50% after 120 hours; determined by MTT assay; type: functional; conditions: HL-60, 120 h; how it was run: as §2

Row | Structure (SMILES) | GI50 [nM]
14 | Nc1cc2c3c(cccc3c1)C(=O)N(CCCN1CCN(CCCNc3ccc4ncn5c6ccccc6c(=O)c3c45)CC1)C2=O | 5
15 | O=C1c2cccc3cc([N+](=O)[O-])cc(c23)C(=O)N1CCCN1CCN(CCCNc2ccc3ncn4c5ccccc5c(=O)c2c34)CC1 | 3.5
16 | CN(CCCNc1ccc2ncn3c4ccccc4c(=O)c1c23)CCCN1C(=O)c2cccc3cc([N+](=O)[O-])cc(c23)C1=O | 120
17 | COc1ccc2nc3cc(Cl)ccc3c(NCCCN3CCN(CCCNc4ccc5ncn6c7ccccc7c(=O)c4c56)CC3)c2c1 | 400
18 | CN(C)CCN1C(=O)c2cccc3cc([N+](=O)[O-])cc(c23)C1=O [MITONAFIDE] | 45

test system: MCF7; experiment: Concentration required to inhibit the growth of human breast cancer MCF-7 cell line by 50% after 120 hours; determined by MTT assay; type: functional; conditions: MCF7, 120 h; how it was run: as §2

Row | Structure (SMILES) | GI50 [nM]
19 | Nc1cc2c3c(cccc3c1)C(=O)N(CCCN1CCN(CCCNc3ccc4ncn5c6ccccc6c(=O)c3c45)CC1)C2=O | 32
20 | O=C1c2cccc3cc([N+](=O)[O-])cc(c23)C(=O)N1CCCN1CCN(CCCNc2ccc3ncn4c5ccccc5c(=O)c2c34)CC1 | 3.2
21 | CN(CCCNc1ccc2ncn3c4ccccc4c(=O)c1c23)CCCN1C(=O)c2cccc3cc([N+](=O)[O-])cc(c23)C1=O | 50
22 | COc1ccc2nc3cc(Cl)ccc3c(NCCCN3CCN(CCCNc4ccc5ncn6c7ccccc7c(=O)c4c56)CC3)c2c1 | 400
23 | CN(C)CCN1C(=O)c2cccc3cc([N+](=O)[O-])cc(c23)C1=O [MITONAFIDE] | 245

test system: HCT-116; experiment: Concentration required to cause lethality in human colon cancer HCT116 cell line by 50% after 120 hours; determined by MTT assay; type: functional; conditions: HCT-116, 120 h; how it was run: as §1

Row | Structure (SMILES) | LC50 [nM]
24 | Nc1cc2c3c(cccc3c1)C(=O)N(CCCN1CCN(CCCNc3ccc4ncn5c6ccccc6c(=O)c3c45)CC1)C2=O | 80
25 | O=C1c2cccc3cc([N+](=O)[O-])cc(c23)C(=O)N1CCCN1CCN(CCCNc2ccc3ncn4c5ccccc5c(=O)c2c34)CC1 | 32
26 | CN(CCCNc1ccc2ncn3c4ccccc4c(=O)c1c23)CCCN1C(=O)c2cccc3cc([N+](=O)[O-])cc(c23)C1=O | 220
27 | COc1ccc2nc3cc(Cl)ccc3c(NCCCN3CCN(CCCNc4ccc5ncn6c7ccccc7c(=O)c4c56)CC3)c2c1 | > 1000

test system: SK-MEL-2; experiment: Concentration required to inhibit the growth of human malenoma cancer SK-MEL-2 cell line by 50% after 120 hours; determined by MTT assay; type: functional; conditions: SK-MEL-2, 120 h; how it was run: as §2

Row | Structure (SMILES) | GI50 [nM]
28 | Nc1cc2c3c(cccc3c1)C(=O)N(CCCN1CCN(CCCNc3ccc4ncn5c6ccccc6c(=O)c3c45)CC1)C2=O | 15
29 | O=C1c2cccc3cc([N+](=O)[O-])cc(c23)C(=O)N1CCCN1CCN(CCCNc2ccc3ncn4c5ccccc5c(=O)c2c34)CC1 | 4
30 | CN(CCCNc1ccc2ncn3c4ccccc4c(=O)c1c23)CCCN1C(=O)c2cccc3cc([N+](=O)[O-])cc(c23)C1=O | 150
31 | COc1ccc2nc3cc(Cl)ccc3c(NCCCN3CCN(CCCNc4ccc5ncn6c7ccccc7c(=O)c4c56)CC3)c2c1 | 300
32 | CN(C)CCN1C(=O)c2cccc3cc([N+](=O)[O-])cc(c23)C1=O [MITONAFIDE] | 150

test system: A549; experiment: Concentration required for inhibition of human […] lung cancer A549 cell growth by 50%, after 120 hours; determined by MTT assay; type: functional; conditions: A549, 120 h; how it was run: as §2

Row | Structure (SMILES) | GI50 [nM]
33 | Nc1cc2c3c(cccc3c1)C(=O)N(CCCN1CCN(CCCNc3ccc4ncn5c6ccccc6c(=O)c3c45)CC1)C2=O | 2.5

test system: MCF7; experiment: Concentration required to cause lethality in human breast cancer MCF-7 cell line by 50% after 120 hours; determined by MTT assay; type: functional; conditions: MCF7, 120 h; how it was run: as §1

Row | Structure (SMILES) | LC50 [nM]
34 | Nc1cc2c3c(cccc3c1)C(=O)N(CCCN1CCN(CCCNc3ccc4ncn5c6ccccc6c(=O)c3c45)CC1)C2=O | > 1000
35 | O=C1c2cccc3cc([N+](=O)[O-])cc(c23)C(=O)N1CCCN1CCN(CCCNc2ccc3ncn4c5ccccc5c(=O)c2c34)CC1 | > 1000
36 | CN(CCCNc1ccc2ncn3c4ccccc4c(=O)c1c23)CCCN1C(=O)c2cccc3cc([N+](=O)[O-])cc(c23)C1=O | > 1000
37 | COc1ccc2nc3cc(Cl)ccc3c(NCCCN3CCN(CCCNc4ccc5ncn6c7ccccc7c(=O)c4c56)CC3)c2c1 | > 1000

test system: HL-60; experiment: Concentration required to cause lethality in human leukemia cancer HL-60 cell line by 50% after 120 hours; determined by MTT assay; type: functional; conditions: HL-60, 120 h; how it was run: as §1

Row | Structure (SMILES) | LC50 [nM]
38 | Nc1cc2c3c(cccc3c1)C(=O)N(CCCN1CCN(CCCNc3ccc4ncn5c6ccccc6c(=O)c3c45)CC1)C2=O | 450
39 | O=C1c2cccc3cc([N+](=O)[O-])cc(c23)C(=O)N1CCCN1CCN(CCCNc2ccc3ncn4c5ccccc5c(=O)c2c34)CC1 | 33
40 | CN(CCCNc1ccc2ncn3c4ccccc4c(=O)c1c23)CCCN1C(=O)c2cccc3cc([N+](=O)[O-])cc(c23)C1=O | 500
41 | COc1ccc2nc3cc(Cl)ccc3c(NCCCN3CCN(CCCNc4ccc5ncn6c7ccccc7c(=O)c4c56)CC3)c2c1 | > 1000

same assay, conditions: HL-60, 120 h, read-out: LC50 (the source's name)

Row | Structure (SMILES) | CC50 [nM]
42 | CN(C)CCN1C(=O)c2cccc3cc([N+](=O)[O-])cc(c23)C1=O [MITONAFIDE] | 400

test system: SK-MEL-2; experiment: Concentration required to cause lethality in human malenoma cancer SK-MEL-2 cell line by 50% after 120 hrs; determined by MTT assay; type: functional; conditions: SK-MEL-2, 120 h; how it was run: as §1

Row | Structure (SMILES) | LC50 [nM]
43 | Nc1cc2c3c(cccc3c1)C(=O)N(CCCN1CCN(CCCNc3ccc4ncn5c6ccccc6c(=O)c3c45)CC1)C2=O | 750
44 | O=C1c2cccc3cc([N+](=O)[O-])cc(c23)C(=O)N1CCCN1CCN(CCCNc2ccc3ncn4c5ccccc5c(=O)c2c34)CC1 | 60
45 | CN(CCCNc1ccc2ncn3c4ccccc4c(=O)c1c23)CCCN1C(=O)c2cccc3cc([N+](=O)[O-])cc(c23)C1=O | > 1000
46 | COc1ccc2nc3cc(Cl)ccc3c(NCCCN3CCN(CCCNc4ccc5ncn6c7ccccc7c(=O)c4c56)CC3)c2c1 | > 1000
